Compound activity (PubChem BioAssay)
Only some compounds are listed: those with a hit (about 3.5% of all), similar ones and a draw of the others.
HIV Env fusion – blocks HIV Env-driven cell-cell fusion | inhibition, % at 12.3 µM | actives 1.1% (n = 360,000) | HeLa-JRFL Env/CEM21 cell fusion, luciferase;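 active means mean replicate inhibition score of at least 50 and every replicate individually at or above 50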
Cneo AK release – causes C. neoformans cell lysis | actives 0.2% (n = 360,000) | AID 651654 | lysis activity, % at 15 µM | adenylate kinase release luminescence, 4 h; normalised: neutral wells 0, clomiphene wells 100;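 active means mean lysis activity across replicates of at least 80%, whatever share of replicates individually reach that level; inactive means mean lysis activity below 80%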
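Material: C. neoformans cells | Amount: Yeast cell density of 5 × 10^6 cells/mL | Medium: Fresh YPD growth medium | Dosing: Single dose | Times: Static 4 h at 37 °C with compound, 1 h detection | Detection: AK luminescence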
ERAP1 inh – blocks human ERAP1 aminopeptidase activity | Q9NZ08 | recombinant ERAP1, Leu-AMC fluorescence, 60 min | inhibition, % at 10.7 µM | actives 0.15% (n = 340,000) | AID 652197;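 active means mean replicate inhibition of at least 30%, or all replicates individually reaching that 30% level; inactive means mean below 30% and not every replicate reaching it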
Target sequence (Q9NZ08 whole entry, looked up): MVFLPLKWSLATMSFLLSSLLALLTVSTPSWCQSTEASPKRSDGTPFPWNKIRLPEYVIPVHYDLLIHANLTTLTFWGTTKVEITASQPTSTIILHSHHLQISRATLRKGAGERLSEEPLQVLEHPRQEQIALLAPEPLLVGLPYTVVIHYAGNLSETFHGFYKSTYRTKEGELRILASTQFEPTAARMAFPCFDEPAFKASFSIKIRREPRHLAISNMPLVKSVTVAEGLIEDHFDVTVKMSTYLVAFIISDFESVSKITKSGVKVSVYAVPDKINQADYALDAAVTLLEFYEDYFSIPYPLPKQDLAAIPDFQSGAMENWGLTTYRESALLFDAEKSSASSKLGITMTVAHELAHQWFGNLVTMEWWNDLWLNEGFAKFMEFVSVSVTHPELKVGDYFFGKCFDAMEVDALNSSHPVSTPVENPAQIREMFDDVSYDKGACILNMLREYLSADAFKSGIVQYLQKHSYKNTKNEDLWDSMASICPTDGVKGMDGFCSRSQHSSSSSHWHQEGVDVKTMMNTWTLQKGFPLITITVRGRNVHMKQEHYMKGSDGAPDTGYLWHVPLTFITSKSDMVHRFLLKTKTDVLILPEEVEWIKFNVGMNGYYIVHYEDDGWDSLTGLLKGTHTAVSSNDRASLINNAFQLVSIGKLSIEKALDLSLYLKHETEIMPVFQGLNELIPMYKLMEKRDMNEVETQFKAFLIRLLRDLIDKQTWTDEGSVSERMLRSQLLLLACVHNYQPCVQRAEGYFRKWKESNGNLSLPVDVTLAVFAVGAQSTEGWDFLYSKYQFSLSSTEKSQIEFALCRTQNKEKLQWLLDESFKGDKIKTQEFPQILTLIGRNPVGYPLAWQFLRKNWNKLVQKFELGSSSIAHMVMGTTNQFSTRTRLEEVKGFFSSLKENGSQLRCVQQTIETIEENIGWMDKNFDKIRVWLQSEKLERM
Ecoli rRNA inh – inhibits bacterial ribosomal RNA function over humanized ribosomes; E. coli WT GFP vs humanized-ribosome RFP mutants, fluorescence, 24 h; hits give low values; DMSO median 0, no signal -100; GFP signal change (wild-type ribosome), % (no concentration beside the values); actives 1.6% (n = 350,000); AID 720706;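 active means significant combined selectivity score with lowered wild-type GFP, culture density cut under 30%, mutant RFP and density less affected; inactive means any of these conditions unmet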
PGC1a acetyl inh – lowers PGC1a acetylation signal in U2OS cells; actives 0.17% (n = 350,000); AID 651687; inhibition, % at 15.6 µM; AlphaScreen anti-acetyl-lysine; with virally co-expressed GCN5 acetyltransferase;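 active means every replicate shows inhibition of at least 40%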
FGF22 binding – FGF22 (human) thermal shift binding. Q9HCT0. recombinant FGF22 thermal shift, SYPRO orange fluorescence; percent of sucrose octasulfate shift, DMSO zero. activity (Tm shift, normalised), % at 9.99 µM. actives 1.5% (n = 340,000);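 active means mean Tm shift, scaled 0 neutral to 100 positive control, at about 1.3% or above, every replicate too, limit read from the data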
Of the large screens only hits and unclear results are named; the others gave an inactive call; [ ] = another dose, or the depositor's remark.

COC(=O)c1sc(=S)n(Cc2ccccc2)c1C	Ecoli rRNA inh -24
Cc1ccc2nc(-c3ccc(NC(=O)CSCC(=O)O)cc3)sc2c1	none
COc1ccc(NC(=O)Nc2ccc3c(c2)CC(=O)N([C@H](C)CO)C[C@H](C)[C@H](CN(C)S(=O)(=O)c2cccs2)O3)cc1	HIV Env fusion 70[16.7 µM]
O=C(C[C@@H]1CC[C@H]2[C@@H](COC[C@H](O)CN2S(=O)(=O)c2cccc(Cl)c2)O1)Nc1ccc(-c2ccccc2)cc1	FGF22 binding 2.7 (no result: HIV Env fusion)
Cn1c(=O)oc2cc(S(=O)(=O)N3CCCCC3)ccc21	none
COc1cc(SC)ccc1C(=O)OC(C)C(=O)Nc1ccc(NC(C)=O)cc1 (stereo unspecified)	none (no result: PGC1a acetyl inh)
COc1cc(C(=O)NCc2ccc(F)cc2)cc(Cl)c1OC	none (no result: Cneo AK release, ERAP1 inh, Ecoli rRNA inh, PGC1a acetyl inh, FGF22 binding)
N=C1C(c2nc3ccccc3[nH]2)=C(O)CN1c1ccc(CC(=O)O)cc1	none (no result: ERAP1 inh, Ecoli rRNA inh, FGF22 binding)
COc1ccccc1NC(=O)c1ccc(NC(=O)COC(=O)C(C)C)cc1	none (no result: Cneo AK release, ERAP1 inh, Ecoli rRNA inh, PGC1a acetyl inh, FGF22 binding)
COc1ccc2c(c1)Sc1ccccc1N2	none (no result: Cneo AK release, PGC1a acetyl inh)
OC[C@H]1O[C@@H](n2cnc3c(Nc4ccccc4)ncnc32)[C@H](O)[C@@H]1O	none (no result: Ecoli rRNA inh)
O=C(C[C@@H]1C[C@@H]2c3cc(NC(=O)C4CCC4)ccc3O[C@@H]2[C@@H](CO)O1)NCC(F)(F)F	HIV Env fusion 89.7[16.7 µM] (no result: FGF22 binding)
O=C1c2ccccc2/C(=C\c2ccc(Br)nc2)N1c1ccccc1	FGF22 binding 43 (no result: Cneo AK release, PGC1a acetyl inh)
CO[C@H]1CN(C)C(=O)c2cc(NC(=O)CC(F)(F)F)ccc2OC[C@@H](C)N(C(C)=O)C[C@@H]1C	none (no result: HIV Env fusion, Cneo AK release)
COC(=O)C1=C(C)N(Cc2ccc(F)cc2)C(=S)NC1c1cccc(OC)c1 (stereo unspecified)	Ecoli rRNA inh -22 (no result: Cneo AK release, PGC1a acetyl inh)
CCOCCCNC(=S)N(CCN(CC)CC)Cc1cc2cc3c(cc2[nH]c1=O)OCCO3	none (no result: FGF22 binding)
COc1cccc(CC2(CO)CCCN(Cc3cnn(-c4ccccc4)c3)C2)c1 (stereo unspecified)	none (no result: Cneo AK release, PGC1a acetyl inh)
COc1cccc(-c2cnc3c(c2)C(=O)N([C@H](C)CO)C[C@H](C)[C@H](CN(C)Cc2ccc(F)cc2)O3)c1	none
CO[C@H](C(=O)N(C)C[C@@H]1OCc2ccccc2-c2c(n(C)c3ccccc23)C(=O)N([C@H](C)CO)C[C@@H]1C)c1ccccc1	HIV Env fusion 78
CC(C)CN1CCN(Cc2cccn2-c2cccnc2)CC1CCO (stereo unspecified)	FGF22 binding 43 (no result: Cneo AK release, Ecoli rRNA inh, PGC1a acetyl inh)
CC(CNCCCn1cnc2c(OCc3ccccc3)ncnc21)c1ccccc1 (stereo unspecified)	Ecoli rRNA inh -17 (no result: ERAP1 inh)
O=C(CSc1nncn1-c1ccccc1)Nc1cc(F)ccc1F	none (no result: Ecoli rRNA inh, PGC1a acetyl inh)
Cc1nc(SCC(=O)Nc2nc3ccccc3s2)c(C#N)c(C)c1C	HIV Env fusion 63 (no result: Cneo AK release, PGC1a acetyl inh)
COc1cccc(-n2c(SCC(=O)N3CCc4ccccc43)nnc2-c2c[nH]c3ccccc23)c1	HIV Env fusion 56 (no result: Ecoli rRNA inh, PGC1a acetyl inh)
COc1cccc(NC(=O)Cn2cc(C=O)c3ccccc32)c1	none
CC1=Nc2cc(C(=O)NCCCOC(C)C)ccc2Sc2ccc(C)cc21	none (no result: ERAP1 inh)
Nc1ccc(Cc2ccc([N+](=O)[O-])cc2)cc1	FGF22 binding 43.1
CCc1nn(CC(=O)NCCCN(Cc2ccccc2)C(C)C)c(=O)c2cc3sccc3n12	none (no result: ERAP1 inh, Ecoli rRNA inh, FGF22 binding)
OC(CNC1Cc2ccccc2C1)COc1ccc(Cl)cc1 (stereo unspecified)	none (no result: Cneo AK release)
Cc1ccccc1CC(=O)N1CCCC(CCC(=O)N2CCN(c3ccccn3)CC2)C1 (stereo unspecified)	none (no result: Cneo AK release)
CC(=O)N1CCN(C(=O)c2ccc(OC3CCN(Cc4ccccn4)CC3)cc2)CC1	none
CCN(C[C@H]1N[C@@](CC)(C(=O)OC)[C@H]2C(=O)N(Cc3ccccc3)C(=O)[C@@H]12)S(=O)(=O)c1ccc(C)cc1	HIV Env fusion 81 (no result: ERAP1 inh)
C=CCN1C(=O)C2(NNc3ccccc3O2)c2ccccc21 (stereo unspecified)	none (no result: HIV Env fusion, Cneo AK release, ERAP1 inh, Ecoli rRNA inh, FGF22 binding)
CC(=O)c1ccc(NC(=O)c2cc(Cl)sc2Cl)cc1	Ecoli rRNA inh -30 (no result: Cneo AK release, PGC1a acetyl inh)
COc1cc(NC(=O)CSCc2ccc(Cl)cc2Cl)c(C(=O)O)cc1OC	Ecoli rRNA inh -20
CC1C/C(=N/Nc2nc3ccccc3[nH]2)CC(C)(C)C1 (stereo unspecified)	FGF22 binding 43 (no result: Cneo AK release, PGC1a acetyl inh)
CCCNC(=O)c1ccc(C2SCC(=O)N2Cc2ccccc2)cc1 (stereo unspecified)	FGF22 binding 44 (no result: Cneo AK release, PGC1a acetyl inh)
COC(=O)[C@@]12CCCCN1[C@H](c1ccc(-c3ccc(OC)cc3)c(OC)c1)[C@@H]1C(=O)N(C)C(=O)[C@@H]12	none (no result: PGC1a acetyl inh)
COC(=O)[C@]1(Cc2ccccc2)N[C@H](CN(C)C(=O)c2ccc(F)cc2)[C@@H]2C(=O)N(C)C(=O)[C@@H]21	FGF22 binding 43 (no result: PGC1a acetyl inh)
O=C1c2ccccc2NC(c2ccc(-c3cccc([N+](=O)[O-])c3)o2)N1O (stereo unspecified)	HIV Env fusion 58, Ecoli rRNA inh -21 (no result: Cneo AK release, PGC1a acetyl inh)
CCC/C=C1/CCCOC(C(=O)NCc2ccccc2)(C(F)(F)F)C1 (stereo unspecified)	none
CCOC(=O)CCCc1ccc(/C(C)=N/NC(=S)NC)cc1	none (no result: Cneo AK release, PGC1a acetyl inh)
COc1ccc(-c2csc3ncnc(Sc4nnnn4C)c23)cc1	none (no result: ERAP1 inh)
O=c1[nH][nH]c(-c2ccccc2)c1C=Nc1ccc(C(F)(F)F)cc1	FGF22 binding 44 (no result: PGC1a acetyl inh)
C[C@H](CO)N1C[C@H](C)[C@H](CN(C)Cc2ccncc2)Oc2ncc(-c3ccccc3)cc2C1=O	none
CCNC(=S)N1CCn2cccc2C1c1ccc(F)cc1 (stereo unspecified)	none (no result: Cneo AK release)
C[C@H](CO)N1C[C@H](C)[C@H](CN(C)C(=O)c2ccccc2)OCc2ccccc2-c2c(n(C)c3ccccc23)C1=O	HIV Env fusion 58 (no result: ERAP1 inh)
CC1CCN(C(=O)c2cc3nc(-c4ccccc4)cc(-c4ccccc4)n3n2)CC1	HIV Env fusion 77 (no result: ERAP1 inh, Ecoli rRNA inh, FGF22 binding)
COc1ccc2c(CC(=O)NCC3CCC(C(=O)O)CC3)cc(=O)oc2c1 (stereo unspecified)	none (no result: HIV Env fusion, ERAP1 inh, Ecoli rRNA inh, FGF22 binding)
COc1ccccc1/C=N/NC(=S)NCc1ccco1	Cneo AK release 89.3
CC(C)NC(=O)Nc1ccc2c(c1)C(=O)N([C@H](C)CO)C[C@H](C)[C@@H](CN(C)C(=O)Nc1ccccc1)OCCCC[C@@H](C)O2	none
N#Cc1sc2nccc(Nc3ccccc3)c2c1N	HIV Env fusion 62, PGC1a acetyl inh inconclusive (no result: ERAP1 inh, Ecoli rRNA inh)
COC(=O)CCCC1=CC2=C(c3ccccc3)C(=O)C(C)(OC(=O)C3CCCC3)C(=O)C2=CN1Cc1ccc2c(c1)OCO2 (stereo unspecified)	none
C[C@@H]1CCCCO[C@H](CN(C)S(C)(=O)=O)[C@H](C)CN([C@@H](C)CO)C(=O)c2cc(NC(=O)Nc3cccc4ccccc34)ccc2O1	none
